High-throughput results (PubChem BioAssay)
An excerpt weighted towards active compounds, which were near 9.6% of everything screened.
MT stabilize HCS: microtubule stabilizers in HeLa cells, primary screen, imaging, high-content imaging; 200,000 tested, 0.83% active; HeLa tubulin immunostaining HCS, 24 h; share of cells brighter than vehicle mean+2SD; % tubulin-high responders, % at 10 µM;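 active = plate Z-score above 3 for both tubulin-high and condensed-nucleus cell shares, with cell loss under 80%, at 10 µM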;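 also: anti alpha tubulin signal scored within the nucleus-defined area of each cell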
Ba/F3 V617F tox: reduced viability of JAK2V617F-dependent Ba/F3 cells, primary screen, JAK2V617F inhibitor project, cell-based, Ba/F3 EpoR-JAK2V617F, luminescence. ATP luminescence. inhibition, % at 5.6 µM. 220,000 tested, 1.1% active. AID 1446, 2008;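 active = inhibition above the campaign mean plus 3 SD over all tested compounds, cut at about 24% in these data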;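 also: cytokine-independent growth of Ba/F3 cells driven by EpoR plus mutant JAK2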
b-catenin transl: modulators of beta-catenin nuclear translocation, primary screen, imaging, HeLa cells, immunofluorescence, high-content | AID 1665, 2009 | 190,000 tested, 0.3% active | nuclear translocation activity, % at 5 µM;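 active = nuclear translocation activity above 50% at 5 µM, with a well cell count of 50 or more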;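 also: per-cell ratio of nuclear to cytoplasmic median beta-catenin stain intensity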
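System: Human HeLa cells, endogenous beta-catenin | Compound dosing: 5 µM primary, 0.02–20 µM confirmation | Timing: 24 h compound exposure at 37°C, 5% CO2 | Measured by: Fluorescence imaging of beta-catenin antibody stain plus DAPI | Read-out basis: % activation of per-cell nuclear versus cytoplasmic median beta-catenin signal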
APP transl inh: inhibitors of APP translation via 5'UTR reporter, primary screen, APP 5'UTR luciferase, SH-SY5Y cells; SH-SY5Y APP 5'UTR-luciferase reporter, luminescence; inhibition, % at 2 µM; 190,000 tested, 0.82% active; AID 1285, 2008;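 active = inhibition above a set limit, derived from the sample mean plus 3 SD, cut at about 45% in these data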
BaF3 tox: parental Ba/F3 cell viability inhibition, counter-screen for JAK2V617F inhibitor project, murine pro-B, CellTiter-Glo luminescence; 220,000 tested, 1.1% active; CellTiter-Glo ATP luminescence; inhibition, % at 5.6 µM;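 active = inhibition above a per-campaign cutoff, the mean inhibition of all tested compounds plus 3 SD, cut at about 27% in these data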
L major viab: Leishmania major promastigote growth inhibition, primary screen; AID 1063, 2008; Leishmania major promastigotes, resazurin fluorescence viability; 200,000 tested, 9% active; inhibition, % at 10 µM; in the data active = inhibition above about 50%;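 also: promastigotes grown with compound for 44 hours at 28 °C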
Each line names hits and unclear results; the compound was inactive in the other large screens.

Cc1cccc(N2C(=O)C(Oc3ccc(Cl)cc3Cl)C2C=O)c1C (configuration not stated)	L major viab 100
Nc1ncnc2nc(SCCOc3ccc(Cl)cc3)[nH]c12	L major viab 55 (no result: b-catenin transl)
CC(C)n1c(NCc2nc3ccccc3n2C)nc2ccccc21	L major viab 60 (no result: b-catenin transl)
O=C1CC(c2cc([N+](=O)[O-])ccc2Cl)c2c(ccc3ccccc23)N1 (configuration not stated)	L major viab 92.3
NCC/C=C1/c2ccccc2CSc2ccccc21	L major viab 53.6
O=[N+]([O-])c1ccc(/C=N/Nc2nc(N3CCCCC3)nc(N3CCCCC3)n2)cc1	L major viab 54
CC1(C)C2CCC1(C)C(OCCNCCOC(=O)Nc1ccccc1)C2 (configuration not stated)	none (no result: MT stabilize HCS, APP transl inh, L major viab)
Clc1ccc(-c2nnc(-c3ccc(Br)cc3)c(N3CCSCC3)n2)cc1	none
Nc1nccc(/C=C/c2c(Cl)cccc2Cl)n1	none (no result: MT stabilize HCS, APP transl inh, L major viab)
COc1ccc(N2CCN(C(=O)CC(NC(N)=O)c3cccc(Oc4ccccc4)c3)CC2)cc1 (configuration not stated)	L major viab 100
CCOC(=O)c1sc(NC(=O)c2ccc(Cl)s2)cc1C	none
O=C1NC(=O)/C(=C\c2ccc(Oc3cnccn3)cc2)S1	none
COc1ccccc1NC(=S)N(Cc1cccnc1)Cc1ccccc1Cl	L major viab 77
Clc1ccc(CN=C(Nc2ccccc2)NC2CCCCC2)cc1	L major viab 95
CCN(CC)S(=O)(=O)c1ccc(C(=O)OCC(=O)Nc2ccc(-c3nc4ccc(C)cc4s3)cc2)cc1	L major viab 58 (no result: b-catenin transl)
O=C(NN1C(=O)c2ccccc2NC1c1ccc([N+](=O)[O-])o1)c1ccc([N+](=O)[O-])cc1 (configuration not stated)	L major viab 95
OC(CNc1ccccc1)Cn1ccc2ccccc21 (configuration not stated)	none
c1csc(CNc2nc(-c3cccs3)nc3ccccc23)c1	L major viab 83
CCC(CC)C(=O)c1c[nH]c(C(=O)NN)c1	APP transl inh 88.4
Cn1c(=O)c2c(nc(CN3CCN(Cc4ccccc4)CC3)n2CCN2CCOCC2)n(C)c1=O	none
Clc1ccccc1-c1nnc2sc(-c3ccncc3)nn12	none
COc1cccc(N(C(=O)c2cnccn2)C(C(=O)NC2CCCCC2)c2ccc(Cl)cc2)c1 (configuration not stated)	none
O=C(OCc1ccc([N+](=O)[O-])cc1)C1CCN(S(=O)(=O)c2ccccc2)CC1	none
Cc1ccc(CNC(=O)Cn2c(=O)c3sccc3n(Cc3ccc([N+](=O)[O-])cc3)c2=O)cc1	none
Cn1cc(CN(CCCN2CCOCC2)C(=S)Nc2cccc(Cl)c2)c2ccccc21	L major viab 79.7
CC1CCN(S(=O)(=O)c2ccc(S(=O)(=O)N3CCCN(Cc4ccccc4)C3)cc2)CC1	L major viab 86.3 (no result: b-catenin transl)
O=c1[nH]c(CSc2ncccn2)nc2c1cnn2-c1ccccc1	L major viab 54
O=C(CSc1n[nH]c(-c2ccccc2O)n1)N1CCCc2ccccc21	MT stabilize HCS 48, L major viab 75
Oc1ccccc1-c1cc(-c2ccccc2Cl)[nH]n1	none
COc1ccc(Cn2c(=O)c3c(nc(NCCO)n3C)n(C)c2=O)cc1	none
Cc1cc(=O)n2[nH]c(NCc3c(F)cccc3Cl)nc2n1	none
CC(C)(C)NS(=O)(=O)c1cc(C(=O)Nc2sccc2C#N)ccc1Cl	L major viab 54
CC(C)(C)SCCNC(=O)/C=C/c1cccc([N+](=O)[O-])c1	none
O=C(NC(Nc1nc2ccc([N+](=O)[O-])cc2s1)(C(F)(F)F)C(F)(F)F)c1ccccc1Cl	Ba/F3 V617F tox 100, APP transl inh 66, BaF3 tox 81, L major viab 100
O=C(/C=C/c1ccc(S(=O)(=O)N2CCOCC2)cc1)NCc1ccc(Cl)cc1	none
CC(C)(C)NC(=O)C(c1c[nH]c2ccccc12)N(C(=O)Cn1nnc(-c2ccc(Cl)cc2)n1)c1ccccc1F (configuration not stated)	L major viab 51
O=C(CN1CCCCC1)N/N=C/c1ccccc1OCc1ccccc1	none (no result: b-catenin transl)
C=CCNC(=S)/N=c1/ccccn1CC	BaF3 tox 29 (no result: MT stabilize HCS, APP transl inh, L major viab)
CN(C)CCCOC(=O)c1ccc(Cl)cc1Cl	L major viab 93
O=C(CSc1nc(C2CC2)nc2c1cnn2-c1ccccc1)Nc1c[nH]c(=O)[nH]c1=O	none
C=CCNC(=S)Nc1cc(S(=O)(=O)N2CCOCC2)ccc1-n1cncn1	none
CCOC(=O)Cc1c(C)nc2c(-c3ccc(OC)cc3)c(C)nn2c1C	none
Cc1ccc(CSc2ccc(-c3cccs3)nn2)cc1	none
CSc1nnc2ccc(-c3cccs3)nn12	none
Cc1cc(NC(=O)CSc2nnc(-c3ccncc3)n2-c2ccc(F)cc2)no1	none
COc1ccc2cc(C(c3nnnn3C(C)(C)C)N3CCc4ccccc4C3)c(=O)[nH]c2c1 (configuration not stated)	L major viab 99
CCCCC(CCC(=O)O)(C(=O)OCC)c1csc(Nc2ccc(OCC)cc2)n1 (configuration not stated)	none (no result: MT stabilize HCS, APP transl inh, L major viab)
Cc1noc(C)c1CSc1nc2[nH]ncc2c(=O)n1-c1ccccc1	MT stabilize HCS 24.5, Ba/F3 V617F tox 70.0, APP transl inh 93.5, BaF3 tox 73.1
COc1ccc(S(=O)(=O)NCCSCc2ccccc2C)cc1Br	none
C#CCOc1ccc(/C=C2\SC(=S)N(Cc3cccnc3)C2=O)cc1	none
NS(=O)(=O)c1cccc(NC(=O)CSc2nnc(C3CC3)n2Cc2ccccc2)c1	none (no result: MT stabilize HCS, APP transl inh, L major viab)
O=C(CC1NCCNC1=O)NC1Cc2ccccc2C1 (configuration not stated)	none (no result: MT stabilize HCS, APP transl inh, L major viab)
CC1CC(C)CN(CCCCOc2ccc([N+](=O)[O-])cc2)C1 (configuration not stated)	L major viab 95
COc1cc(CN2CCN(c3cc(C)ccc3C)CC2)cc([N+](=O)[O-])c1O	none (no result: b-catenin transl)
CC(C)(C)c1ccc(-c2cc(N)n[nH]2)cc1	APP transl inh 61 (no result: b-catenin transl)
COC1=C(Nc2ccc(C)cc2)C(=O)c2ccccc2C1=O	none
O=[N+]([O-])c1nn(-c2ccc3c(c2)OCCO3)n(O)c1=NC1CCCCCC1	L major viab 87 (no result: b-catenin transl)
NNC(=O)c1oc2ccccc2c1-n1cccc1	APP transl inh 62
COc1cc(OC)cc(C(=O)NCCNC(=O)c2ccco2)c1	none
COc1ccc(S(=O)(=O)N2CCCCC2)cc1NC(=O)c1ccc2c(c1)OCO2	L major viab 78.3
N#C/C(=C\c1cccnc1)c1nc2ccccc2[nH]1	none (no result: MT stabilize HCS, APP transl inh, L major viab)
Cc1ccc(-n2c(=O)[nH]cc(C(=O)Nc3ccc4c(c3)OCO4)c2=O)cc1C	none (no result: MT stabilize HCS, Ba/F3 V617F tox, APP transl inh, BaF3 tox, L major viab)
CCC(c1nnnn1CCOC)N1CCN(c2nc3ccccc3s2)CC1 (configuration not stated)	none
